Data reported in ChEMBL document CHEMBL2331408, “Discovery and structure-activity relationships of pyrrolone antimalarials” (J Med Chem, 2013).

Tests used:
[1] = Partition coefficient, log D of the compound at pH 7.4 by HPLC analysis; assay type: physicochemical; details: octanol/water
How it was run: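 LogD at pH 7.4 measured with a chromatographic gLogD technique.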

[2] = Drug metabolism in mouse liver microsomes assessed as mono-oxygenation at 1 uM by LC/MS analysis; assay type: ADME, Microsome
[3] = (§1) Intrinsic clearance in mouse liver microsomes at 1 uM by LC/MS analysis; assay type: ADME, Microsome; details: liver microsomes, read-out: CLH
How it was run: (§2)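 Mouse hepatic microsomes; in vitro intrinsic clearance from compound degradation during incubation, expressed as μL/min/mg.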

[4] = tested on: Liver; experiment: as §1; assay type: ADME, Microsome; details: microsomes, 1 µM; how it was run: as §2
[5] = Drug metabolism in mouse liver microsomes assessed as bis-oxygenation at 1 uM by LC/MS analysis; assay type: ADME, Microsome
[6] = Drug metabolism in mouse liver microsomes assessed as morpholine ring cleavage at 1 uM by LC/MS analysis; assay type: ADME, Microsome
[7] = Drug metabolism in mouse liver microsomes assessed as glucuronide metabolite formation at 1 uM by LC/MS analysis; assay type: ADME, Microsome
[8] = Drug metabolism in mouse liver microsomes assessed as O-demethylation at 1 uM by LC/MS analysis; assay type: ADME, Microsome
[9] = tested on: Liver; experiment: Half life in mouse liver microsomes; assay type: ADME, Microsome
[10] = tested on: Liver microsomes; experiment: Half life in rat liver microsomes; assay type: ADME, Microsome
[11] = tested on: Liver microsomes; experiment: Intrinsic clearance in rat liver microsomes at 1 uM by LC/MS analysis; assay type: ADME, Microsome
[12] = tested on: Liver microsomes; experiment: Drug metabolism in human liver microsomes at 1 uM by LC/MS analysis; assay type: ADME, Microsome
[13] = tested on: Liver microsomes; experiment: Intrinsic clearance in human liver microsomes at 1 uM by LC/MS analysis; assay type: ADME, Microsome
[14] = tested on: Rattus norvegicus; experiment: Oral bioavailability in Sprague-Dawley rat at 19 mg/kg; assay type: ADME, organism-based; details: in vivo
[15] = tested on: Liver microsomes; experiment: Half life in human liver microsomes; assay type: ADME, Microsome
[16] = Cmax in Sprague-Dawley rat at 19 mg/kg, po; assay type: ADME, organism-based; parameters: dose 19 mg/kg, route oral; details: in vivo
[17] = Drug metabolism in mouse liver microsomes at 1 uM by LC/MS analysis; assay type: ADME, Microsome
[18] = Volume of distribution at steady state in Sprague-Dawley rat at 1 mg/kg, iv; assay type: ADME, organism-based; parameters: dose 1 mg/kg, route intravenous; details: in vivo, read-out: Vdss
How it was run: (§3)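 Male Sprague–Dawley rats, single iv dose as solution in aqueous vehicle with 40% (v/v) propylene glycol; serial plasma concentrations, profiles averaged from n = 2 rats; urine collected for unchanged drug. Half-life, steady-state volume of distribution and plasma clearance taken from plasma concentration–time profiles.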

[19] = tested on: Liver microsomes; experiment: Drug metabolism in rat liver microsomes at 1 uM by LC/MS analysis; assay type: ADME, Microsome
[20] = in vivo; details: Sprague-Dawley, rat, po, 19 mg/kg
[21] = Apparent terminal half life in Sprague-Dawley rat at 1 mg/kg, iv; assay type: ADME, organism-based; parameters: dose 1 mg/kg, route intravenous; details: in vivo, read-out: betat1/2(app) (converted); how it was run: as §3
[22] = Plasma clearance in Sprague-Dawley rat at 1 mg/kg, iv; assay type: ADME, organism-based; parameters: dose 1 mg/kg, route intravenous
How it was run: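 Male Sprague–Dawley rats given a nominal 1 mg/kg iv dose as a solution in aqueous vehicle containing 40% (v/v) propylene glycol. Plasma concentration–time profiles were measured, with each profile the average of n = 2 rats. Plasma clearance was derived from the iv profile.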

[23] = Cmax in Sprague-Dawley rat at 19 mg/kg, ip; assay type: ADME, organism-based; parameters: dose 19 mg/kg, route intraperitoneal; details: in vivo
[24] = Drug excretion in Sprague-Dawley rat urine at […], iv; assay type: ADME, organism-based; parameters: dose 4.5 mg/kg, route intravenous; details: read-out: Drug excretion
[25] = Apparent terminal half life in Sprague-Dawley rat at 19 mg/kg, ip; assay type: ADME, organism-based; parameters: dose 19 mg/kg, route intraperitoneal; details: in vivo, read-out: betat1/2(app) (converted)
[26] = tested on: Rattus norvegicus; experiment: Oral bioavailability in Sprague-Dawley rat at 20 mg/kg; assay type: ADME, organism-based; details: in vivo
[27] = tested on: Rattus norvegicus; experiment: Bioavailability in Sprague-Dawley rat at 19 mg/kg, ip; assay type: ADME, organism-based; details: in vivo
[28] = Volume of distribution at steady state in Sprague-Dawley rat at […], iv; assay type: ADME, organism-based; parameters: dose 4.5 mg/kg, route intravenous; details: in vivo, read-out: Vdss
[29] = Apparent terminal half life in Sprague-Dawley rat at […], iv; assay type: ADME, organism-based; parameters: dose 4.5 mg/kg, route intravenous; details: in vivo, read-out: betat1/2(app) (converted)
[30] = Drug excretion in iv dosed rat urine assessed as glutathione adduct level; assay type: ADME, organism-based; details: in vivo
[31] = Cmax in Sprague-Dawley rat at 20 mg/kg, po; assay type: ADME, organism-based; parameters: dose 20 mg/kg, route oral; details: in vivo
[32] = Drug degradation assessed as reactivity with reduced glutathione ethyl ester; assay type: physicochemical
[33] = tested on: Liver microsomes; experiment: Drug metabolism in rat liver microsomes assessed as mono-oxygenation at 1 uM by LC/MS analysis; assay type: ADME, Microsome
[34] = Drug excretion in Sprague-Dawley rat urine at 20 mg/kg, po; assay type: ADME, organism-based; parameters: dose 20 mg/kg, route oral; details: read-out: Drug excretion
How it was run: (§4)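 Male Sprague–Dawley rats, nominal 20 mg/kg (19 mg/kg actual ip), given po as an aqueous HPMC suspension or ip as a suspension in aqueous vehicle with 10% DMSO; percentage of the dose excreted unchanged in urine was measured; n = 2 rats per profile.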

[35] = Plasma clearance in Sprague-Dawley rat at […], iv; assay type: ADME, organism-based; parameters: dose 4.5 mg/kg, route intravenous
[36] = Apparent terminal half life in Sprague-Dawley rat at 20 mg/kg, po; assay type: ADME, organism-based; parameters: dose 20 mg/kg, route oral; details: in vivo, read-out: betat1/2(app) (converted)
[37] = Drug excretion in Sprague-Dawley rat urine at 19 mg/kg, ip; assay type: ADME, organism-based; parameters: dose 19 mg/kg, route intraperitoneal; details: read-out: Drug excretion; how it was run: as §4
[38] = in vivo; details: Sprague-Dawley, rat, ip, 19 mg/kg
[39] = in vivo; details: Sprague-Dawley, rat, po, 20 mg/kg

CCOC(=O)C1=C(O)/C(=C\c2cc(C)n(-c3ccc(F)cc3)c2C)N=C1C
logD [1]: 2.9 | Drug metabolism [2]: Active | microsomal CLint at 1 µM [3]: 94 µL/min/mg

CCOC(=O)C1=C(C)N/C(=C/c2cc(C)n(-c3cc(OC)c(OC)c(OO)c3)c2C)C1=O
logD [1]: 2.6 | microsomal CLint at 1 µM [3]: 63 µL/min/mg

CCOC(=O)C1=C(C)N/C(=C/c2cc(C)n(-c3cccc(OC)c3)c2C)C1=O
logD [1]: 2.9 | Microsomal intrinsic clearance (CLint) [4]: 150 µL/min/mg

CCOC(=O)C1=C(C)N/C(=C/c2cc(C)n(-c3ccc(SC(F)(F)F)cc3)c2C)C1=O
Drug metabolism [2]: Active | Microsomal intrinsic clearance (CLint) [4]: 76 µL/min/mg

CCOC(=O)C1=C(C)N/C(=C/c2cc(C)n(-c3ccc(S(=O)(=O)C(F)(F)F)cc3)c2C)C1=O
Microsomal intrinsic clearance (CLint) [4]: 58 µL/min/mg

CCOC(=O)C1=C(C)N/C(=C/c2cc(C)n(-c3ccc(SC)cc3)c2C)C1=O
Drug metabolism [2]: Active | Microsomal intrinsic clearance (CLint) [4]: 66 µL/min/mg

CCOC(=O)C1=C(C)N/C(=C/c2cc(C)n(-c3ccncc3)c2C)C1=O
logD [1]: 3.2 | Drug metabolism [2]: Active | Microsomal intrinsic clearance (CLint) [4]: 61 µL/min/mg | Drug metabolism [5]: Active

CCOC(=O)C1=C(C)N/C(=C/c2cc(C)n(-c3cccnc3)c2C)C1=O
logD [1]: 2.1 | Microsomal intrinsic clearance (CLint) [4]: 82 µL/min/mg

CCOC(=O)C1=C(C)N/C(=C/c2cc(C)n(-c3ccc(N4CCOCC4)cc3)c2C)C1=O
logD [1]: 3.3 | Drug metabolism [6]: Active | Microsomal intrinsic clearance (CLint) [4]: 31 µL/min/mg

CCOC(=O)C1=C(C)N/C(=C/c2cc(C)n(Cc3ccc(C(F)(F)F)cc3)c2C)C1=O
Microsomal intrinsic clearance (CLint) [4]: 100 µL/min/mg

CCOC(=O)C1=C(C)N/C(=C/c2cc(C)n(-c3ccc(CN4CCCCC4)cc3)c2C)C1=O
logD [1]: 8.5 | Microsomal intrinsic clearance (CLint) [4]: 60 µL/min/mg

CCOC(=O)C1=C(C)N/C(=C/c2cc(C)n(-c3ccc(CN4CCOCC4)cc3)c2C)C1=O
logD [1]: 6.7 | Microsomal intrinsic clearance (CLint) [4]: 56 µL/min/mg

CCOC(=O)C1=C(C)N/C(=C/c2cc(C)n(-c3ccc(CN(C)C)cc3)c2C)C1=O
logD [1]: 8.3 | Microsomal intrinsic clearance (CLint) [4]: 31 µL/min/mg

CCOC(=O)C1=C(C)N/C(=C/c2ccn(-c3ccccc3C(F)(F)F)c2)C1=O
Microsomal intrinsic clearance (CLint) [4]: 160 µL/min/mg

CCOC(=O)C1=C(C)N/C(=C/c2ccn(-c3ccc(C(F)(F)F)cc3)c2)C1=O
Drug metabolism [2]: Active | Microsomal intrinsic clearance (CLint) [4]: 140 µL/min/mg

CCOC(=O)C1=C(C)N/C(=C/c2cc(CC)n(-c3ccccc3C(F)(F)F)c2CC)C1=O
Drug metabolism [2]: Active | Microsomal intrinsic clearance (CLint) [4]: 140 µL/min/mg

CC1=C(C(=O)OC(C)(C)C)C(=O)/C(=C\c2cc(C)n(-c3ccccc3C(F)(F)F)c2C)N1
Drug metabolism [2]: Active | Microsomal intrinsic clearance (CLint) [4]: 86 µL/min/mg | Drug metabolism [5]: Active

CC1=C(C(=O)OCc2ccccc2)C(=O)/C(=C\c2cc(C)n(-c3ccccc3C(F)(F)F)c2C)N1
Microsomal intrinsic clearance (CLint) [4]: 560 µL/min/mg

CC1=C(C(=O)O)C(=O)/C(=C\c2cc(C)n(-c3ccccc3C(F)(F)F)c2C)N1
logD [1]: 5.8 | Drug metabolism [7]: Active | Microsomal intrinsic clearance (CLint) [4]: 22 µL/min/mg

CC1=CC(=O)/C(=C\c2cc(C)n(-c3ccccc3C(F)(F)F)c2C)N1
Microsomal intrinsic clearance (CLint) [4]: 23 µL/min/mg

CC1=C(C(N)=O)C(=O)/C(=C\c2cc(C)n(-c3ccccc3C(F)(F)F)c2C)N1
Drug metabolism [2]: Active

CCOC(=O)C1=C(C)N/C(=C/c2cc(C)n(-c3ccc(Cl)cc3)c2C)C1=O
logD [1]: 3.4 | Microsomal intrinsic clearance (CLint) [4]: 72 µL/min/mg

CCOC(=O)C1=C(C)N/C(=C/c2cc(C)n(-c3ccc(Br)cc3)c2C)C1=O
logD [1]: 3.4 | Microsomal intrinsic clearance (CLint) [4]: 62 µL/min/mg

CCOC(=O)C1=C(C)N/C(=C/c2cc(C)n(-c3ccc(OC)cc3)c2C)C1=O
logD [1]: 3 | Drug metabolism [2]: Active | Microsomal intrinsic clearance (CLint) [4]: 54 µL/min/mg

CCOC(=O)C1=C(C)N/C(=C/c2cc(C)n(-c3ccc(N(C)C)cc3)c2C)C1=O
logD [1]: 3.4 | Drug metabolism [8]: Active | Microsomal intrinsic clearance (CLint) [4]: 56 µL/min/mg

CCOC(=O)C1=C(C)N/C(=C/c2cc(C)n(-c3ccc(C(F)(F)F)cc3)c2C)C1=O
logD [1]: 3.4 | t1/2 [9]: 0.548 h | t1/2 [10]: 0.933 h | CLH [11]: 31 µL/min/mg | Drug metabolism [12]: Not Active | CLH [13]: 49 µL/min/mg | F [14]: 4% | t1/2 [15]: 0.583 h | Cmax [16]: 190 nM | Microsomal intrinsic clearance (CLint) [4]: 53 µL/min/mg | Drug metabolism [17]: Not Active | Vd [18]: 19 L/kg | Drug metabolism [19]: Not Active | Tmax [20]: 1.67 h | half-life [21]: 87 h | clearance [22]: 22 mL/min/kg

CCOC(=O)C1=C(C)N/C(=C/c2cc(C)n(-c3cccc(C(F)(F)F)c3)c2C)C1=O
logD [1]: 3.4 | Microsomal intrinsic clearance (CLint) [4]: 97 µL/min/mg

CCOC(=O)C1=C(C)N/C(=C/c2cc(C)n(-c3ccc(F)cc3F)c2C)C1=O
logD [1]: 3 | Drug metabolism [2]: Active | Microsomal intrinsic clearance (CLint) [4]: 77 µL/min/mg

CCOC(=O)C1=C(C)N/C(=C/c2cc(C)n(-c3ccccc3C(F)(F)F)c2C)C1=O
Cmax [23]: 3300 nM | logD [1]: 3.3 | t1/2 [9]: […] | t1/2 [10]: 0.733 h | CLH [11]: 40 µL/min/mg | dose excreted [24]: 0.05% | half-life [25]: 9.1 h | Drug metabolism [12]: Not Active | F [26]: 6% | CLH [13]: 30 µL/min/mg | F [27]: 45.7% | t1/2 [15]: 0.967 h | Vd [28]: 13 L/kg | half-life [29]: 12 h | Drug metabolism [2]: Active | Drug excretion [30]: Not Active | Cmax [31]: 110 nM | Drug metabolism [17]: Not Active | Stability [32]: Stable | Drug metabolism [33]: Active | dose excreted [34]: 0.08% | clearance [35]: 73 mL/min/kg | half-life [36]: 7.9 h | dose excreted [37]: 0.01% | Tmax [38]: 0.25 h | Tmax [39]: 3.33 h
